Results: article PMC10091778 (Drug Development Research, 2022)

How the values were obtained:
[1] = system: HL‐60 human acute promyelocytic leukemia cells; assay: Resazurin cell viability assay on HL-60 cells; type: cell-based; conditions: HL-60, 72 h, read-out: IC50 HL‐60
Outline: (§1)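 Cells were seeded in 96-well plates (4T1 10,000, A549 10,000, HL-60 20,000 per well), with adherent lines settling overnight. Test compound came from a 10 mM DMSO stock, serially diluted in medium to 1.56–50 µM (some 39 nM–12.5 µM), for 72 h; three biological replicates. Resazurin (0.15 mg/ml stock, 20 µl per 100 µl) ran 2 h at 37 °C, read at 530/580 nm. Viability was set against untreated and blank wells; IC50 from curves.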

[2] = system: 4T1 murine triple negative breast cancer cells; assay: Resazurin cell viability assay on 4T1 cells; type: cell-based; conditions: Mus musculus, 4T1, 72 h, read-out: IC50 4T1
Outline: as §1

[3] = system: 4T1, A549, and HL‐60 cells; type: cell-based; conditions: resazurin assay, 72 h, up to 50 µM, three cancer cell lines
Outline: as §1

HL‐60 cells [4] = assay: Mitochondrial membrane depolarization by JC-1 staining; type: cell-based, human; conditions: 16 h, untreated 7.6 ± 0.6%; for Cells with green JC‐1 accumulation (depolarized MMP): 3 µM; for Cells with green JC‐1 monomers (depolarized MMP): 6 µM
HL‐60 cells [5] = assay: Sub-G1 DNA fragmentation analysis by flow cytometry; type: cell-based, human; conditions: 6 µM, 72 h; mean ± SD; untreated 11.7 ± 1.2%
HL‐60 cells [6] = assay: Cell cycle analysis by flow cytometry; type: cell-based, human; conditions: 72 h; for Cells in G2/M phase: untreated 17.3 ± 1.7%
HL‐60 cells [7] = assay: Annexin V / propidium iodide flow cytometry; type: cell-based, human; conditions: 6 µM, 24 h; for Early apoptotic cells (AnnV+/PI−): untreated 1.9 ± 0.5%; for Late apoptotic cells (AnnV+/PI+): untreated 9.5 ± 2.7%; for Living cells (AnnV−/PI−): untreated 85 ± 3.9%
Outline: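 HL-60 cells (100,000) were treated for 24 h at 1, 3 or 6 µM, then resuspended in Annexin V binding buffer (0.01 M HEPES, 0.14 M NaCl, 2.5 mM CaCl2). Annexin V-Alexa 488 was added for 15 min in the dark at room temperature, then PI (10 µg/ml). Quadrant percentages were taken by flow cytometry; three biological replicates, mean ± SD; two-tailed t test against untreated.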

SMILES	IC50 [1] [µM]	IC50 [2] [µM]	Cytotoxic / antiproliferative activity in words [3]	other results
CCOC(=O)c1[nH]c(N)nc1-c1cccc(NC(=O)c2cc3ccccc3[nH]2)c1 [Compound 16, Ethyl 4‐(3‐(1H‐indole‐2‐carboxamido)phenyl)−2‐amino‐1H‐imidazole‐5‐carboxylate]	14.4	19.3	–	–
CCOC(=O)c1[nH]c(N)nc1-c1cccc(NC(=O)c2ccc3cccc(O)c3n2)c1 [Compound 17, Ethyl 2‐amino‐4‐(3‐(8‐hydroxyquinoline‐2‐carboxamido)phenyl)−1H‐imidazole‐5‐carboxylate]	5.81	17.1	low antiproliferative activity	–
Nc1nc(-c2cccc(NC(=O)c3ccc4cccc(O)c4n3)c2)c(C(=O)c2ccccc2)[nH]1 [Compound 18, N‐(3‐(2‐amino‐5‐benzoyl‐1H‐imidazol‐4‐yl)phenyl)−8‐hydroxyquinoline‐2‐carboxamide]	8.95	13.9	low antiproliferative activity	–
Nc1nc(-c2cccc(NC(=O)c3ccc4ccccc4n3)c2)c(C(=O)c2ccccc2)[nH]1 [Compound 19, N‐(3‐(2‐amino‐5‐benzoyl‐1H‐imidazol‐4‐yl)phenyl)quinoline‐2‐carboxamide]	–	–	completely inactive	–
Nc1nc(-c2cccc(NC(=O)c3ccccn3)c2)c(C(=O)c2ccccc2)[nH]1 [Compound 20, N‐(3‐(2‐amino‐5‐benzoyl‐1H‐imidazol‐4‐yl)phenyl)picolinamide]	24.8	30.7	–	–
Nc1nc(-c2cccc(NC(=O)c3cc(Br)c[nH]3)c2)c(C(=O)c2ccccc2)[nH]1 [Compound 21, N‐(3‐(2‐amino‐5‐benzoyl‐1H‐imidazol‐4‐yl)phenyl)‐4‐bromo‐1H‐pyrrole‐2‐carboxamide]	–	–	completely inactive	–
Nc1nc(-c2cccc(NC(=O)c3ccc[nH]3)c2)c(C(=O)c2ccccc2)[nH]1 [Compound 22, N‐(3‐(2‐amino‐5‐benzoyl‐1H‐imidazol‐4‐yl)phenyl)‐1H‐pyrrole‐2‐carboxamide]	6.9	–	low antiproliferative activity	–
Nc1nc(-c2cccc(NC(=O)c3cc4cc(F)ccc4[nH]3)c2)c(C(=O)c2ccccc2)[nH]1 [Compound 23, N‐(3‐(2‐amino‐5‐benzoyl‐1H‐imidazol‐4‐yl)phenyl)‐5‐fluoro‐1H‐indole‐2‐carboxamide]	5.21	9.05	hampered the viability of all three tested cell lines	Cells with green JC‐1 accumulation (depolarized MMP) (HL‐60 cells [4]): 9.1 ± 0.2%; Cells with green JC‐1 monomers (depolarized MMP) (HL‐60 cells [4]): 13.4 ± 0.8%; DNA fragmentation (sub‐G1 population) of HL‐60 cells (HL‐60 cells [5]): 22.9 ± 1.2%; Cells in G2/M phase (HL‐60 cells [6]; 3 µM): 22.4 ± 1.6%; Cells in G2/M phase (HL‐60 cells [6]; 6 µM): 39.2 ± 3.1%; Effect on cell cycle distribution, in words (HL‐60 cells [6]): significantly disturbed cell cycle distribution; Early apoptotic cells (AnnV+/PI−) (HL‐60 cells [7]; mean ± SD): 3.2 ± 0.7%; Late apoptotic cells (AnnV+/PI+) (HL‐60 cells [7]; mean ± SD): 15.5 ± 3.9%; Living cells (AnnV−/PI−) (HL‐60 cells [7]; mean ± SD): 76.8 ± 3.5%
CCOC(=O)c1[nH]c(N)nc1-c1cccc(NC(=O)c2cc3cc(OC)ccc3[nH]2)c1 [Compound 24, Ethyl 2‐amino‐4‐(3‐(5‐methoxy‐1H‐indole‐2‐carboxamido)phenyl)‐1H‐imidazole‐5‐carboxylate]	7.57	12.6	low antiproliferative activity	–
Nc1nc(-c2cccc(NC(=O)c3cc4ccccc4[nH]3)c2)c(C(=O)c2ccccc2)[nH]1 [Compound 25, N‐(3‐(2‐amino‐5‐benzoyl‐1H‐imidazol‐4‐yl)phenyl)‐1H‐indole‐2‐carboxamide]	6.34	–	low antiproliferative activity	–
COc1ccc2[nH]c(C(=O)Nc3cccc(-c4nc(N)[nH]c4C(C)=O)c3)cc2c1 [Compound 26, N‐(3‐(5‐acetyl‐2‐amino‐1H‐imidazol‐4‐yl)phenyl)‐5‐methoxy‐1H‐indole‐2‐carboxamide]	24.8	35	–	–
COc1ccc2[nH]c(C(=O)Nc3cccc(-c4nc(N)[nH]c4C(=O)c4ccccc4)c3)cc2c1 [Compound 27, N‐(3‐(2‐amino‐5‐benzoyl‐1H‐imidazol‐4‐yl)phenyl)‐5‐methoxy‐1H‐indole‐2‐carboxamide]	3.12	11.7	hampered the viability of all three tested cell lines	Cells with green JC‐1 accumulation (depolarized MMP) (HL‐60 cells [4]): 13.3 ± 1.1%; Cells with green JC‐1 monomers (depolarized MMP) (HL‐60 cells [4]): 42.4 ± 0.8%; DNA fragmentation (sub‐G1 population) of HL‐60 cells (HL‐60 cells [5]): 53.8 ± 7.3%; Early apoptotic cells (AnnV+/PI−) (HL‐60 cells [7]; mean ± SD): 16.1 ± 0.6%; Necrotic cells (AnnV−/PI+) (HL‐60 cells [7]; mean ± SD, untreated 3.6 ± 1.6%): 2.5 ± 0.3%; Late apoptotic cells (AnnV+/PI+) (HL‐60 cells [7]; mean ± SD): 50.7 ± 0.9%; Living cells (AnnV−/PI−) (HL‐60 cells [7]; mean ± SD): 30.5 ± 0.7%
CC(=O)c1[nH]c(N)nc1-c1cccc(NC(=O)c2cc3cc(F)ccc3[nH]2)c1 [Compound 30, N‐(3‐(5‐acetyl‐2‐amino‐1H‐imidazol‐4‐yl)phenyl)‐5‐fluoro‐1H‐indole‐2‐carboxamide]	25	25.3	–	–
CCOC(=O)c1[nH]c(N)nc1-c1cccc(NC(=O)c2cc3cc(F)ccc3[nH]2)c1 [Compound 31, Ethyl 2‐amino‐4‐(3‐(5‐fluoro‐1H‐indole‐2‐carboxamido)phenyl)‐1H‐imidazole‐5‐carboxylate]	10	14.4	–	–
Nc1nc(-c2cc(NC(=O)c3cc4cc(Br)ccc4[nH]3)ccc2Cl)c(C(=O)c2ccccc2)[nH]1 [Compound 32, N‐(3‐(2‐amino‐5‐benzoyl‐1H‐imidazol‐4‐yl)‐4‐chlorophenyl)‐5‐bromo‐1H‐indole‐2‐carboxamide]	7.82	12.4	hampered the viability of all three tested cell lines	Concentrations at which arrest in G0/G1 phase occurred (HL‐60 cells [6]): 1 to 6 µM; Effect on cell cycle distribution, in words (HL‐60 cells [6]): significantly disturbed cell cycle distribution; Late apoptotic cells (AnnV+/PI+) (HL‐60 cells [7]; mean ± SD): 11.7 ± 2.6%; Living cells (AnnV−/PI−) (HL‐60 cells [7]; mean ± SD): 78.9 ± 1.6%
Nc1nc(-c2cc(Cl)cc(NC(=O)c3cc4cc(Br)ccc4[nH]3)c2)c(C(=O)c2ccccc2)[nH]1 [Compound 33, N‐(3‐(2‐amino‐5‐benzoyl‐1H‐imidazol‐4‐yl)‐5‐chlorophenyl)‐5‐bromo‐1H‐indole‐2‐carboxamide]	6.44	11.5	hampered the viability of all three tested cell lines	Cells in G0/G1 phase (HL‐60 cells [6]; 6 µM, control 64.3 ± 1.9%): 74.1 ± 1.4%; Concentrations at which arrest in G0/G1 phase occurred (HL‐60 cells [6]): 3 to 6 µM; Effect on cell cycle distribution, in words (HL‐60 cells [6]): significantly disturbed cell cycle distribution; Late apoptotic cells (AnnV+/PI+) (HL‐60 cells [7]; mean ± SD): 15.6 ± 1.8%; Living cells (AnnV−/PI−) (HL‐60 cells [7]; mean ± SD): 79.1 ± 1.9%
Cc1ccc(NC(=O)c2cc3cc(Br)ccc3[nH]2)cc1-c1nc(N)[nH]c1C(=O)c1ccccc1 [Compound 34, N‐(3‐(2‐amino‐5‐benzoyl‐1H‐imidazol‐4‐yl)‐4‐methylphenyl)‐5‐bromo‐1H‐indole‐2‐carboxamide]	24.3	27	–	–
Nc1nc(-c2ccc(NC(=O)c3cc4cc(Br)ccc4[nH]3)cc2)c(C(=O)c2ccccc2)[nH]1 [Compound 35, N‐(4‐(2‐amino‐5‐benzoyl‐1H‐imidazol‐4‐yl)phenyl)‐5‐bromo‐1H‐indole‐2‐carboxamide]	6.77	11	hampered the viability of all three tested cell lines	Cells in G2/M phase (HL‐60 cells [6]; 1 µM): 20.8 ± 0.4%; Effect on cell cycle distribution, in words (HL‐60 cells [6]): significantly disturbed cell cycle distribution; AnnexinV translocation, in words (HL‐60 cells [7]): did not influenced AnnexinV translocation significantly
